Results: ChEMBL document CHEMBL1250505, “Synthesis and biological property of some novel 1,3,4-oxadiazoles” (2010)

How the values were obtained:
Format in all cases: functional
Escherichia coli [1] = experiment: Antibacterial activity against Escherichia coli at 100 ug/ml after 24 to 48 hrs by cup-plate method; settings: read-out: IZ
How it was run: (§1)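 Sterile nutrient agar cooled to […] and seeded with 18-24 h sub-cultures, then poured at about 45-50 mL per dish. Wells cut with a 6 mm sterile cork borer and filled with 0.1 mL of each of two test dilutions. Plates incubated inverted at 37 °C for 24–48 h; inhibition zone diameters measured in mm. Streptomycin and procaine penicillin served as standards.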

Bacillus subtilis [2] = experiment: Antibacterial activity against Bacillus subtilis at 100 ug/ml after 24 to 48 hrs by cup-plate method; settings: read-out: IZ; how it was run: as §1
Mus musculus [3] = experiment: Analgesic activity in albino mouse assessed as paw licking latency at 100 mg/kg after 1 hr by Eddy's hot plate method
How it was run: (§2)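 Albino mice of either sex, fasted 24 h, 6 per group. Compounds given at 100 mg/kg; control group received 2% acacia suspension, standard group pentazocine 35 mg/kg. Hot plate held at 55 ± 1 °C. Reaction time is the time to lick a hind paw or leap off the plate, recorded at 0, 30, 60, 120 and 240 min after dosing.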

Mus musculus [4] = experiment: Analgesic activity in albino mouse assessed as paw licking latency at 100 mg/kg after 0.5 hrs by Eddy's hot plate method; how it was run: as §2
Mus musculus [5] = experiment: Analgesic activity in albino mouse assessed as paw licking latency at 100 mg/kg after 4 hrs by Eddy's hot plate method; how it was run: as §2
Pseudomonas aeruginosa [6] = experiment: Antibacterial activity against Pseudomonas aeruginosa at 100 ug/ml after 24 to 48 hrs by cup-plate method; settings: read-out: IZ; how it was run: as §1
Staphylococcus aureus [7] = experiment: Antibacterial activity against Staphylococcus aureus at 50 ug/ml after 24 to 48 hrs by cup-plate method; settings: read-out: IZ; how it was run: as §1
Escherichia coli [8] = experiment: Antibacterial activity against Escherichia coli at 50 ug/ml after 24 to 48 hrs by cup-plate method; settings: read-out: IZ; how it was run: as §1
Pseudomonas aeruginosa [9] = experiment: Antibacterial activity against Pseudomonas aeruginosa at 50 ug/ml after 24 to 48 hrs by cup-plate method; settings: read-out: IZ; how it was run: as §1
Bacillus subtilis [10] = experiment: Antibacterial activity against Bacillus subtilis at 50 ug/ml after 24 to 48 hrs by cup-plate method; settings: read-out: IZ; how it was run: as §1
Mus musculus [11] = experiment: Analgesic activity in albino mouse assessed as paw licking latency at 100 mg/kg after 2 hrs by Eddy's hot plate method; how it was run: as §2
Staphylococcus aureus [12] = experiment: Antibacterial activity against Staphylococcus aureus at 100 ug/ml after 24 to 48 hrs by cup-plate method; settings: read-out: IZ; how it was run: as §1

| SMILES | zone of inhibition at 100 µg/mL (Escherichia coli [1]) [mm] | zone of inhibition at 100 µg/mL (Bacillus subtilis [2]) [mm] | Time (Mus musculus [3]) [s] | Time (Mus musculus [4]) [s] | Time (Mus musculus [5]) [s] | zone of inhibition at 100 µg/mL (Pseudomonas aeruginosa [6]) [mm] | zone of inhibition at 50 µg/mL (Staphylococcus aureus [7]) [mm] | zone of inhibition at 50 µg/mL (Escherichia coli [8]) [mm] | zone of inhibition at 50 µg/mL (Pseudomonas aeruginosa [9]) [mm] | zone of inhibition at 50 µg/mL (Bacillus subtilis [10]) [mm] | Time (Mus musculus [11]) [s] | zone of inhibition at 100 µg/mL (Staphylococcus aureus [12]) [mm] |
| --- | --- | --- | --- | --- | --- | --- | --- | --- | --- | --- | --- | --- |
| COc1ccccc1-c1cccc(-c2n[nH]c(=S)o2)c1 | 18 | 21 | 5.84 | 4.94 | 6.28 | 18 | 11 | 12 | 11 | 10 | 7.61 | 18 |
| Fc1ccccc1-c1cccc(-c2n[nH]c(=S)o2)c1 | 19 | 19 | 5.24 | 4.99 | 5.04 | 21 | 15 | 15 | 18 | 12 | 5.38 | 20 |
| S=c1[nH]nc(-c2cccc(-c3cccc(Cl)c3)c2)o1 | 16 | 9 | 4.84 | 4.71 | 5.08 | 14 | 10 | 11 | 9 | 13 | 5.01 | 11 |
| N#CCCCSc1nnc(-c2cccc(-c3ccccc3F)c2)o1 | 21 | 18 | 4.71 | 4.54 | 4.49 | 20 | 11 | 17 | 16 | 12 | 4.92 | 16 |
| N#CCCCSc1nnc(-c2cccc(-c3cccc(Cl)c3)c2)o1 | 17 | 16 | 4.77 | 4.51 | 4.71 | 16 | 10 | 10 | 12 | 8 | 5.12 | 15 |
| COc1ccc(F)cc1-c1cccc(-c2n[nH]c(=S)o2)c1 | 20 | 19 | 5.74 | 5.22 | 6.35 | 19 | 12 | 8 | 14 | 12 | 8.41 | 17 |
| COC(=O)CCCSc1nnc(-c2cccc(-c3cc(F)ccc3OC)c2)o1 | 18 | 18 | 5.11 | 4.75 | 6.01 | 19 | 10 | 15 | 13 | 13 | 6.01 | 16 |
| COC(=O)CCCSc1nnc(-c2cccc(-c3ccccc3OC)c2)o1 | 16 | 15 | 5.21 | 5.01 | 6.21 | 21 | 9 | 7 | 18 | 11 | 6.58 | 14 |
| COC(=O)CCCSc1nnc(-c2cccc(-c3ccccc3F)c2)o1 | 16 | 16 | 4.62 | 4.53 | 4.49 | 21 | 15 | 9 | 13 | 9 | 4.84 | 17 |
| COC(=O)CCCSc1nnc(-c2cccc(-c3cccc(Cl)c3)c2)o1 | 19 | 18 | 5.36 | 4.96 | 5.59 | 18 | 10 | 18 | 6 | 11 | 6.58 | 16 |
| COc1ccc(F)cc1-c1cccc(-c2nnc(SCCCCF)o2)c1 | 19 | 17 | 4.48 | 4.35 | 4.55 | 15 | 12 | 12 | 7 | 10 | 4.72 | 15 |
| COc1ccccc1-c1cccc(-c2nnc(SCCCCF)o2)c1 | 16 | 20 | 5.01 | 4.9 | 6.01 | 15 | 15 | 12 | 6 | 15 | 6.17 | 21 |
| FCCCCSc1nnc(-c2cccc(-c3ccccc3F)c2)o1 | 19 | 22 | 4.69 | 4.62 | 4.47 | 18 | 13 | 13 | 17 | 20 | 4.87 | 20 |
| FCCCCSc1nnc(-c2cccc(-c3cccc(Cl)c3)c2)o1 | 15 | 20 | 5.79 | 5.56 | 6.44 | 20 | 5 | 12 | 15 | 15 | 8.35 | 12 |
| COc1ccc(F)cc1-c1cccc(-c2nnc(SCCCC#N)o2)c1 | 18 | 18 | 4.86 | 4.92 | 4.74 | 18 | 7 | 10 | 15 | 7 | 4.99 | 13 |
| COc1ccccc1-c1cccc(-c2nnc(SCCCC#N)o2)c1 | 20 | 20 | 5.4 | 5.25 | 5.59 | 20 | 12 | 10 | 9 | 17 | 6.57 | 18 |
| CN[C@@H]1[C@H](O[C@H]2[C@H](O[C@H]3[C@H](O)[C@@H](O)[C@H](N=C(N)N)[C@@H](O)[C@@H]3N=C(N)N)O[C@@H](C)[C@]2(O)C=O)O[C@@H](CO)[C@H](O)[C@H]1O [STREPTOMYCIN] | 25 |  |  |  |  | 25 |  | 21 | 21 |  |  |  |
